# Measurements from different studies.
# Organism: Mycobacterium tuberculosis
SMILES,assay,test system,conditions,quantity,value
O=[N+]([O-])c1cn(Cc2cccc(Cn3cnc([N+](=O)[O-])c3)n2)cn1,microbial killing,H37RV,21 days,MBC,> 200 µM
COC(=O)c1cc(-c2cccc(NC(=O)Nc3ccc(C(F)(F)F)cc3)c2)on1,microbial growth,ATCC27294 H37RV,7 days,MIC,0.5 µg/mL
CC[C@@H](CO)NCCN[C@@H](CC)CO,microbial growth,H37RV,,IC50,1510 nM
NNC(=O)c1ccncc1,microbial growth,ERDMAN,,IC90,> 1000 nM
[H]/N=C(/N)N[C@H]1[C@H](O)[C@@H](O)[C@H](O[C@@H]2O[C@@H](C)[C@](O)(C=O)[C@H]2O[C@@H]2O[C@@H](CO)[C@H](O)[C@@H](O)[C@@H]2NC)[C@@H](N/C(N)=N\[H])[C@@H]1O,microbial growth,H37RV,,IC90,280 nM
CCCCCCC#Cc1cncc(-c2nnc(SCc3ccc(C#N)cc3)n2C)c1,microbial growth,ERDMAN,,IC90,> 100000 nM
Cc1ccc(NC(=O)c2cccc(C(F)(F)F)c2)cc1Nc1nccn1-c1cc(NN2CCN(C)CC2)ncn1,microbial growth,H37RV,,MIC50,9.67 µM
CCCCCCC#Cc1cncc(-c2nnc(Sc3ccc([N+](=O)[O-])cc3[N+](=O)[O-])n2C)c1,microbial growth,ERDMAN,,IC50,1100 nM
COC(=O)c1cc(-c2cccc(NC(=O)Nc3ccc(Cl)cc3Cl)c2)on1,microbial growth,ATCC27294 H37RV,7 days,MIC,0.5 µg/mL
CCCCCCC#Cc1cncc(-c2nnc(SCc3ccc(Cl)c(F)c3)n2C)c1,microbial growth,ERDMAN,,IC50,5400 nM
COc1nc2ccc(Br)cc2cc1[C@@H](c1ccccc1)[C@@](O)(CCN(C)C)c1cccc2ccccc12,microbial growth,H37RV,,MIC90,0.05 µM
CCCCCCC#Cc1cncc(-c2nnc(SCc3ccc([N+](=O)[O-])o3)n2C2CC2)c1,microbial growth,ERDMAN,,IC50,48 nM
O=C(O)c1nccnc1NC(=O)c1cccc2ccccc12,microbial growth,ATCC27294 H37RV,,MIC50,1000 µM
COC(=O)c1cc(-c2cccc(NC(=S)Nc3ccccc3Cl)c2)on1,microbial growth,ATCC27294 H37RV,7 days,MIC,2 µg/mL
CC(N)(CO)C(=O)Nc1ccc(C(=O)Nc2ccnc(=O)[nH]2)cc1 (centres unmarked),microbial growth,H37RA,,IC50,> 100000 nM
O=[N+]([O-])c1cc2cc3ccc4oc([N+](=O)[O-])cc4c3cc2o1,microbial killing,H37RV,,MBC,0.062 µg/mL
CCCCCCC#Cc1cncc(-c2nnc(SCc3ccc([N+](=O)[O-])cc3)n2C)c1,microbial growth,,,IC50,1300 nM
O=[N+]([O-])c1ccc(/C=N/Nc2nc(Nc3ccccc3)nc(N3CCOCC3)n2)o1,microbial killing,,,MBC,1.6 µM
Cc1cn(-c2cc(C(=O)Nc3ccc(C)c(Nc4nccn4-c4cc(NC5CC5)ncn4)c3)cc(C(F)(F)F)c2)cn1,microbial growth,H37RV,,MIC50,0.65 µM
CO[C@H]1/C=C/O[C@@]2(C)Oc3c(C)c(O)c4c(O)c(c(/C=N/N5CCN(C)CC5)c(O)c4c3C2=O)NC(=O)/C(C)=C\C=C\[C@H](C)[C@H](O)[C@@H](C)[C@@H](O)[C@@H](C)[C@H](OC(C)=O)[C@@H]1C,microbial growth,ERDMAN,,IC90,35 nM
O=[N+]([O-])c1ccc(/C(O)=C/C(=S)S)cc1,microbial killing,ATCC27294 H37RV,,MBC,31.2 µg/mL
COC(=O)c1cc(-c2cccc(NC(=O)Nc3cccc(Br)c3)c2)on1,microbial growth,ATCC27294 H37RV,7 days,MIC,0.5 µg/mL
CCOC(=O)c1c(NC(=O)c2c(F)c(F)c(F)c(F)c2F)sc2c1CCN(CC)C2,microbial growth,H37RV,,MIC50,0.12 µM
CCCCCCC#Cc1cncc(-c2nnc(SCc3cc([N+](=O)[O-])cc([N+](=O)[O-])c3)n2C)c1,microbial growth,,,IC50,61 nM
CNc1cc(-n2nc(C(=O)NCCN3C(C)CCCC3C)cc2Nc2cc(NC(=O)c3cncc(C(C)(C)C)c3)ccc2C)ncn1 (centres unmarked),microbial growth,H37RV,,MIC50,0.11 µM
O=C(C[n+]1ccn(Cc2cccc(Cn3cc[n+](CC(=O)c4ccc([N+](=O)[O-])cc4)c3)n2)c1)c1ccc([N+](=O)[O-])cc1,microbial killing,H37RV,21 days,MBC,100 µM
Cc1ccc(NC(=O)c2cc(N3CCNCC3)cc(C(F)(F)F)c2)cc1Nc1nccn1-c1cc(NC2CC2)ncn1,microbial growth,H37RV,,MIC50,0.63 µM
COC(=O)c1cc(-c2cccc(NC(=O)NCc3ccccc3)c2)on1,microbial growth,ATCC27294 H37RV,7 days,MIC,4 µg/mL
CO[C@H]1/C=C/O[C@@]2(C)Oc3c(C)c(O)c4c(O)c(c(/C=N/N5CCN(C)CC5)c(O)c4c3C2=O)NC(=O)/C(C)=C\C=C\[C@H](C)[C@H](O)[C@@H](C)[C@@H](O)[C@@H](C)[C@H](OC(C)=O)[C@@H]1C,microbial growth,H37RV,12.5 µg/mL,inhibition,97%
